Reference: ChEMBL document CHEMBL1821705 (J Med Chem, 2011)
pIC50: −log10 of the molar value. Each block holds one molecule with its values, some of them ahead of it.

Experiments:
[1] = target: Hepatocyte growth factor receptor (Homo sapiens, UniProt P08581); assay: Inhibition of MET activity by TR-FRET assay
[2] = target: Mast/stem cell growth factor receptor Kit (Homo sapiens, UniProt P10721); assay: Inhibition of KIT activity by TR-FRET assay
[3] = target: Vascular endothelial growth factor receptor 2 (Homo sapiens, UniProt P35968); assay: Inhibition of KDR activity by TR-FRET assay
[4] = Half-life in cynomolgus monkey at 0.5 mg/kg, iv; assay type: ADME, organism-based, Macaca fascicularis; set-up: dose 0.5 mg/kg, route intravenous; settings: in vivo
Procedure, shortened: (§1)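 Fasted cynomolgus monkeys, n = 2 per route, given 0.5 mg/kg po or iv in 20% EtOH, 10% Cremophor EL, 15% PEG400, 15% HPCD, 0.02 mol/L HCl in water. Heparinized blood taken at 0.08–48 h (iv) or 0.50–48 h (po). Plasma stored at −80 °C, analyzed by LC-MS/MS. Parameters from noncompartmental analysis.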

[5] = Volume of distribution at steady state in cynomolgus monkey at 0.5 mg/kg, iv; assay type: ADME, organism-based, Macaca fascicularis; set-up: dose 0.5 mg/kg, route intravenous; settings: in vivo, read-out: Vdss; procedure, shortened: as §1
[6] = Total clearance in cynomolgus monkey at 0.5 mg/kg, iv; assay type: ADME, organism-based, Macaca fascicularis; set-up: dose 0.5 mg/kg, route intravenous; settings: in vivo; procedure, shortened: as §1
[7] = Half-life in cynomolgus monkey at 0.5 mg/kg, po; assay type: ADME, organism-based, Macaca fascicularis; set-up: dose 0.5 mg/kg, route oral; settings: in vivo; procedure, shortened: as §1
[8] = Cmax in cynomolgus monkey at 0.5 mg/kg, po; assay type: ADME, organism-based, Macaca fascicularis; set-up: dose 0.5 mg/kg, route oral; settings: in vivo; procedure, shortened: as §1
[9] = AUC in cynomolgus monkey at 0.5 mg/kg, po; assay type: ADME, organism-based, Macaca fascicularis; set-up: dose 0.5 mg/kg, route oral; settings: plasma; procedure, shortened: as §1
[10] = Oral bioavailability in cynomolgus monkey at 0.5 mg/kg; assay type: ADME, organism-based, Macaca fascicularis; settings: in vivo; procedure, shortened: as §1
[11] = Clearance in mouse liver microsome at 1 uM after 30 mins by LC/MS analysis in the presence of NADPH; assay type: ADME; settings: liver microsomes
Procedure, shortened: (§2)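 Compound at 1 μM incubated with human or mouse liver microsomes (0.5 mg protein/mL) in 50 mM phosphate buffer pH 7.4 with 1 mM NADPH, 37 °C, 30 min. Stopped with acetonitrile, centrifuged. Remaining compound in the supernatant quantified by LC/MS.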

[12] = Clearance in human liver microsome at 1 uM after 30 mins by LC/MS analysis in the presence of NADPH; assay type: ADME; settings: liver microsomes; procedure, shortened: as §2
KARPAS-299 [13] = assay: Antitumor activity against human KARPAS299 xenografted in po dosed SCID mouse assessed as decrease in tumor volume; assay type: functional, organism-based
Procedure, shortened: (§3)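 KARPAS-299 grown as sc tumors in SCID mice. Dosing started when tumors reached about 200 mm³, with four mice per group randomized. Vehicle or compound given by oral sonde once daily for 11 days; vehicle 10% DMSO, 10% Cremophor EL, 15% PEG400, 15% HPCD. Tumor volume taken as (L × W²)/2, measured twice weekly. TGI = [1 − (T − T₀)/(C − C₀)] × 100.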

[14] = target: RAF proto-oncogene serine/threonine-protein kinase (Homo sapiens, UniProt P04049); assay: Inhibition of Raf-1 activity assessed as MEK1/2 phosphorylation
Procedure, shortened: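 Raf-1 activity read as phosphorylation of MEK1/2, detected with europium-labelled anti-phospho-MEK1/2 (Ser217/221) antibody.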

[15] = target: T1, Protein kinase C beta type (Homo sapiens, UniProt P05771); assay: Inhibition of PKCb2 activity by fluorescence polarization assay
[16] = target: T1, Protein kinase C beta type; assay: Inhibition of PKCb1 activity by fluorescence polarization assay
[17] = target: Protein kinase C alpha type (Homo sapiens, UniProt P17252); assay: Inhibition of PKCA activity by fluorescence polarization assay
Aurora kinase A = target: T2, Aurora kinase A (Homo sapiens, UniProt O14965); assay: Inhibition of Aurora-A activity by fluorescence polarization assay
T2 sequence (O14965 whole entry): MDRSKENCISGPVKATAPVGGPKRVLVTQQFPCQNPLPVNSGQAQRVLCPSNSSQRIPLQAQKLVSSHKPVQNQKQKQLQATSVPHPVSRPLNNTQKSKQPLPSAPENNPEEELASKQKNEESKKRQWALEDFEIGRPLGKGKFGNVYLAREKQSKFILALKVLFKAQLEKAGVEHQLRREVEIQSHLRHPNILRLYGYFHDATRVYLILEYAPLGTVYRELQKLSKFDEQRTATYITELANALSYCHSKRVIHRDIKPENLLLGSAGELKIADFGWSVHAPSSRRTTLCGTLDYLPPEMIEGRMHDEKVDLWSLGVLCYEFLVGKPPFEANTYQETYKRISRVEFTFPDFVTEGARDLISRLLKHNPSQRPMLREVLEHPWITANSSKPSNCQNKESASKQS

[18] = target: RAC-alpha serine/threonine-protein kinase (Homo sapiens, UniProt P31749); assay: Inhibition of AKT1 activity by fluorescence polarization assay
[19] = target: Receptor tyrosine-protein kinase erbB-2 (Homo sapiens, UniProt P04626); assay: Inhibition of HER2 activity by TR-FRET assay
[20] = target: Insulin-like growth factor 1 receptor (Homo sapiens, UniProt P08069); assay: Inhibition of IGF1R activity by TR-FRET assay
[21] = target: Tyrosine-protein kinase ABL1 (Homo sapiens, UniProt P00519); assay: Inhibition of ABL activity by TR-FRET assay
[22] = target: Fibroblast growth factor receptor 2 (Homo sapiens, UniProt P21802); assay: Inhibition of FGFR2 activity by TR-FRET assay
[23] = target: Proto-oncogene tyrosine-protein kinase Src (Homo sapiens, UniProt P12931); assay: Inhibition of SRC activity by TR-FRET assay
Insulin receptor = Insulin receptor (Homo sapiens, UniProt P06213); assay: Inhibition of INSR activity by TR-FRET assay
KARPAS-299 [24] = assay: Antitumor activity against human KARPAS299 xenografted in SCID mouse assessed as tumor growth inhibition at 2 mg/kg, po administered for 11 days after 8 days of tumor implantation; assay type: functional; settings: read-out: TGI; procedure, shortened: as §3
KARPAS-299 [25] = assay: Antitumor activity against human KARPAS299 xenografted in SCID mouse assessed as tumor growth inhibition at 6 mg/kg, po administered for 11 days after 8 days of tumor implantation; assay type: functional; settings: read-out: TGI; procedure, shortened: as §3
KARPAS-299 [26] = assay: Antitumor activity against human KARPAS299 xenografted in SCID mouse assessed as tumor growth inhibition at 20 mg/kg, po administered for 11 days after 8 days of tumor implantation; assay type: functional; settings: read-out: TGI; procedure, shortened: as §3
KARPAS-299 [27] = assay: cells; settings: Homo sapiens, KARPAS-299, 96 h
[28] = target: ALK tyrosine kinase receptor (Homo sapiens, UniProt Q9UM73)
Chain of ALK tyrosine kinase receptor (Q9UM73 whole entry): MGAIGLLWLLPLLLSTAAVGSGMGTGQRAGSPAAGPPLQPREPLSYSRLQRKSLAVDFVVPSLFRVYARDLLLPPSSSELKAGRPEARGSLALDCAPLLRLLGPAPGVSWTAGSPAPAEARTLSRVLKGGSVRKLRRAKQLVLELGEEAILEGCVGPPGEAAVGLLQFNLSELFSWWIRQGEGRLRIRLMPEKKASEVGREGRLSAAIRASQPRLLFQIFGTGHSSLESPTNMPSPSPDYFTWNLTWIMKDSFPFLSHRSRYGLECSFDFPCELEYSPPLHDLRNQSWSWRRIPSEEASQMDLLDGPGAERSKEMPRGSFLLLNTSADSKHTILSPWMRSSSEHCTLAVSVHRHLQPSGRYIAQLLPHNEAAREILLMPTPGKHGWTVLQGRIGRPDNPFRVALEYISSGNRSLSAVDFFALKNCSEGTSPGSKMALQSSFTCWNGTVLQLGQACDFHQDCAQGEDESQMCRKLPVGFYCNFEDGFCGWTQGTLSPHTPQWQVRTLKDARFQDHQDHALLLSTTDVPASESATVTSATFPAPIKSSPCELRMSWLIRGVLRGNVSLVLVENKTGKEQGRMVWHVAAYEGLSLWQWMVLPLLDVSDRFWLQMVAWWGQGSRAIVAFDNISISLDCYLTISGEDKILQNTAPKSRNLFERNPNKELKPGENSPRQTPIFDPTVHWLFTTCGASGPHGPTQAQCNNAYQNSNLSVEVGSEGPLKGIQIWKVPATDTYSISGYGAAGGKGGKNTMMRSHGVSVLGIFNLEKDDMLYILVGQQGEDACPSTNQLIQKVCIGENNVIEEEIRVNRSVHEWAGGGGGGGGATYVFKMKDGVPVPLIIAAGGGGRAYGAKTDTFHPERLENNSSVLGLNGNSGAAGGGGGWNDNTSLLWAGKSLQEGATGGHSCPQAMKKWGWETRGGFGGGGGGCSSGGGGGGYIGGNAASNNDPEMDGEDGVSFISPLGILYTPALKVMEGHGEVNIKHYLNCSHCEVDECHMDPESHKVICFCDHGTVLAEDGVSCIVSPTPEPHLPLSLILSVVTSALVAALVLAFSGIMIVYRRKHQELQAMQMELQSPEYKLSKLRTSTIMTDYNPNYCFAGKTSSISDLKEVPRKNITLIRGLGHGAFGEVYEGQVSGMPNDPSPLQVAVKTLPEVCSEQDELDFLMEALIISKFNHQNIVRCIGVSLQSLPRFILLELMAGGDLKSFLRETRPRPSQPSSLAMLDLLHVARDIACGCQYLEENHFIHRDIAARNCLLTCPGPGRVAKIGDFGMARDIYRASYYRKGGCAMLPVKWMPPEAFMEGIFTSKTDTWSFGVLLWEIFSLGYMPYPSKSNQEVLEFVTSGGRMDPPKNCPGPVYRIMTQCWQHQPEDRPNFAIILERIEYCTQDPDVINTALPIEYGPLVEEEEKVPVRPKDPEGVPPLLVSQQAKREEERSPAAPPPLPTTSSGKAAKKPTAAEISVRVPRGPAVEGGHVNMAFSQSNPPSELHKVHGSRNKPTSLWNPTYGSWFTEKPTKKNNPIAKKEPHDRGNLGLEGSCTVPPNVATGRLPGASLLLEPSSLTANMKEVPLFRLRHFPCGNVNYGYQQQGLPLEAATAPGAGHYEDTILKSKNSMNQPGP

Chain of Vascular endothelial growth factor receptor 2 (P35968 whole entry): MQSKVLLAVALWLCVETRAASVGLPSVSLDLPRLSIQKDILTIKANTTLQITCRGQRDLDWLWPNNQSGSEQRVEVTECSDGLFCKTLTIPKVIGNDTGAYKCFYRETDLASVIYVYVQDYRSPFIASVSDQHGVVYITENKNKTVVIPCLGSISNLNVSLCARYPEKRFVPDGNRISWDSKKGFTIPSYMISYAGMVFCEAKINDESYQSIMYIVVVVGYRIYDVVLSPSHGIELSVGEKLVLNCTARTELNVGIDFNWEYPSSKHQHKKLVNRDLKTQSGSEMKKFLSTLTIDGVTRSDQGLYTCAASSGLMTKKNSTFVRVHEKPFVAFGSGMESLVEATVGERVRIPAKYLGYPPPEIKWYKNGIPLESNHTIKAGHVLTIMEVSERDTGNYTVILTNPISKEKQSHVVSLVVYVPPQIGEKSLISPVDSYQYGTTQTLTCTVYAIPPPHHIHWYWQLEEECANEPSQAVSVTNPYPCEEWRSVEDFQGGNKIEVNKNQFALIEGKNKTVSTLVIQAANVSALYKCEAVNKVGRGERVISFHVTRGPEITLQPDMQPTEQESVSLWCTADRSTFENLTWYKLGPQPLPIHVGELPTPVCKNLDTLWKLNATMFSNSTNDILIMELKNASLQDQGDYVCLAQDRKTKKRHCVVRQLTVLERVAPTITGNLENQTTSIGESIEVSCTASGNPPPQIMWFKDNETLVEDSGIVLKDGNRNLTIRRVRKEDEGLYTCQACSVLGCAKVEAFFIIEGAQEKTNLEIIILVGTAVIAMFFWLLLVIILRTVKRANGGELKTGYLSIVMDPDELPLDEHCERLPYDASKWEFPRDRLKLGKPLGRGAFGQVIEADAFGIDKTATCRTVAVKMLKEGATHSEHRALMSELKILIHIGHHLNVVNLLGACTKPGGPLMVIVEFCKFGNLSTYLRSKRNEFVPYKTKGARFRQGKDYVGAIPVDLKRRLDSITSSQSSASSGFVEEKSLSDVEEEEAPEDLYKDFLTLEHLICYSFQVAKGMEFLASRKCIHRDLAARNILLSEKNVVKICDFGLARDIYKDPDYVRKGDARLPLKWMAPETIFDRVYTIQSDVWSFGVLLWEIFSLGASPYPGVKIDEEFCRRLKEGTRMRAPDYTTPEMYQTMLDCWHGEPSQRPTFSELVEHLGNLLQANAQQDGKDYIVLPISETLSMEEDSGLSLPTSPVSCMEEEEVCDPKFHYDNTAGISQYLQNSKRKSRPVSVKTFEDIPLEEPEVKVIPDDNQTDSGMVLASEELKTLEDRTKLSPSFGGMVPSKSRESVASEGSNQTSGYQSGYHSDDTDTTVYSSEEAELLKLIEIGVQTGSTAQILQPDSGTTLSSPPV
Chain of Mast/stem cell growth factor receptor Kit (P10721 whole entry): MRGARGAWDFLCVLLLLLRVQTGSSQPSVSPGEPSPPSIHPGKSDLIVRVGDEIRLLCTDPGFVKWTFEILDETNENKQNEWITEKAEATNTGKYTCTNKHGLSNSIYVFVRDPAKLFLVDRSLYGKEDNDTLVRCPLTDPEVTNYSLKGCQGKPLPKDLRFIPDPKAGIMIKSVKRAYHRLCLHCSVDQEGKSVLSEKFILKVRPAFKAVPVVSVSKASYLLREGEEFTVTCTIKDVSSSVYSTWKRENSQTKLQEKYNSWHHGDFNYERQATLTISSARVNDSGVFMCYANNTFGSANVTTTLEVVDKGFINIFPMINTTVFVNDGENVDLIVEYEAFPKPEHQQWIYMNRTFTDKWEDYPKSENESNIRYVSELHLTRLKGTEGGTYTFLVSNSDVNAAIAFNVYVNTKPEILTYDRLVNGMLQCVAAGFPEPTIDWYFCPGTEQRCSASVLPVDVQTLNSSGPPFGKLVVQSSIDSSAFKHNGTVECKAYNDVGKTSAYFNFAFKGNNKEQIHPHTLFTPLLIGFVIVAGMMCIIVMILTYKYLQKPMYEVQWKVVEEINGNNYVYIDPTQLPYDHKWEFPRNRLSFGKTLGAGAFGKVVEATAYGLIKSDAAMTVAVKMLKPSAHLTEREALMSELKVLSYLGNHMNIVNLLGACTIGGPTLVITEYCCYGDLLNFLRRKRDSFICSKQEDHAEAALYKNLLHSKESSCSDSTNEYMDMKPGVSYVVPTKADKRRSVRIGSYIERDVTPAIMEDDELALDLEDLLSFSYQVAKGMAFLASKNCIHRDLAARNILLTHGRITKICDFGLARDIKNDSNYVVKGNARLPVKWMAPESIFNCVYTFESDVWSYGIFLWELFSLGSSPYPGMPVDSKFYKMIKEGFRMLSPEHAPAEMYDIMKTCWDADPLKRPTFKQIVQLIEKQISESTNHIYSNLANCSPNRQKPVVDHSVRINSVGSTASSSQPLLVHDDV
T1 sequence (P05771 whole entry): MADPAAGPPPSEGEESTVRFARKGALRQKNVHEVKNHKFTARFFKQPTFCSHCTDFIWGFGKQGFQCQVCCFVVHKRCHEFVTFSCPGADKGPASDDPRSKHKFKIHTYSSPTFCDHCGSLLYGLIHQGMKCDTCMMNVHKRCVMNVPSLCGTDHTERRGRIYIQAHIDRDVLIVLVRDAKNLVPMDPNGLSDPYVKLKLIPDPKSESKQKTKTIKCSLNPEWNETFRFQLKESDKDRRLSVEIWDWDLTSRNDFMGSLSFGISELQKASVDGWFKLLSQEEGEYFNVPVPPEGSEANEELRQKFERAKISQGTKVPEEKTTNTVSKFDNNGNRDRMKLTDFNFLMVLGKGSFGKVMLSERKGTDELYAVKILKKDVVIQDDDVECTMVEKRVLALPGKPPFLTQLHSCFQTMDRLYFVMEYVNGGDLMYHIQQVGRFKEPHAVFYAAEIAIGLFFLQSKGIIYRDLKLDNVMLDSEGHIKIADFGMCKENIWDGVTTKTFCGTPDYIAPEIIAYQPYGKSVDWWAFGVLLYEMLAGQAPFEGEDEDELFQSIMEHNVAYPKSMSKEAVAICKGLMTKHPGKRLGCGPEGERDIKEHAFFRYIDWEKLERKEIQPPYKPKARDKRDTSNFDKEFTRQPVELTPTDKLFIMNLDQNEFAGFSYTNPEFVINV
Chain of RAC-alpha serine/threonine-protein kinase (P31749 whole entry): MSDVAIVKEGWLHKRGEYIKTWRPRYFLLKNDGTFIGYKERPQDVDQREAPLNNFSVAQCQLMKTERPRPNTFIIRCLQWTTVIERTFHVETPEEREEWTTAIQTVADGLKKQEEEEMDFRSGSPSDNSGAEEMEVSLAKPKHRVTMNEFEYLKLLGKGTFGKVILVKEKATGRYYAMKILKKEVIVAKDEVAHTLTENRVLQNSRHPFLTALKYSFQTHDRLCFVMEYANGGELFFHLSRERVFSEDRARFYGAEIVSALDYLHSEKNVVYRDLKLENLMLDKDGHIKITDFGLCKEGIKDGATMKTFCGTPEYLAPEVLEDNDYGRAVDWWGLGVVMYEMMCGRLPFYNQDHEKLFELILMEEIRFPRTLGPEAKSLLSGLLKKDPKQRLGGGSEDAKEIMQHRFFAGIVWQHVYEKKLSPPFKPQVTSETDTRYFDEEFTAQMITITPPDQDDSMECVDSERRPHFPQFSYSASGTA

Compound: CCc1cc2c(cc1N1CCN(C3COC3)CC1)C(C)(C)c1[nH]c3cc(C#N)ccc3c1C2=O
half-life [4]: 5.3 h
Vd [5]: 0.296 L/kg
clearance [6]: 0.73 mL/min/kg
half-life [7]: 6.25 h
Cmax [8]: 327 ng/mL
AUC [9]: 3270 ng·h/mL
bioavailability [10]: 28.2%
microsomal CLint at 1 µM [11]: 4.5 µL/min/mg
microsomal CLint at 1 µM [12]: 17 µL/min/mg
Activity (KARPAS-299 [13]): Dose-dependent effect
pIC50 [14]: < 4.30
pIC50 [15]: < 4.30
pIC50 [16]: < 4.30
pIC50 [17]: < 4.30
pIC50 (Aurora kinase A): < 4.30
pIC50 [18]: < 4.30
pIC50 [19]: < 4.30
pIC50 [20]: < 4.30
pIC50 [21]: < 4.30
pIC50 [22]: < 4.30
pIC50 [23]: < 4.30
pIC50 (Insulin receptor): 6.34
pIC50 [1]: < 5.30
pIC50 [2]: < 5.30
pIC50 [3]: < 5.30
inhibition in vivo at 2 mg/kg (KARPAS-299 [24]): 49%
inhibition in vivo at 6 mg/kg (KARPAS-299 [25]): 103%
inhibition in vivo at 20 mg/kg (KARPAS-299 [26]): 119%
pIC50 (KARPAS-299 [27]): 7.89

Compound: C#Cc1cc2c(cc1N1CCN(C3COC3)CC1)C(C)(C)c1[nH]c3cc(C#N)ccc3c1C2=O
microsomal CLint at 1 µM [11]: 2.1 µL/min/mg
microsomal CLint at 1 µM [12]: 18.9 µL/min/mg
pIC50 [1]: < 5.30
pIC50 [2]: 5.62
pIC50 [28]: 8.57
pIC50 [3]: 6.34

Compound: CC1(C)c2cc(N3CCN(C4COC4)CC3)c(CCC3CCCC3)cc2C(=O)c2c1[nH]c1cc(C#N)ccc21
microsomal CLint at 1 µM [11]: 44.7 µL/min/mg
microsomal CLint at 1 µM [12]: 17.8 µL/min/mg
pIC50 [1]: < 5.30
pIC50 [2]: < 5.30
pIC50 [3]: < 5.30
pIC50 (KARPAS-299 [27]): 6.26

More lines, now with the values ahead:

pIC50 [1]: < 5.30
pIC50 [2]: 7.08
pIC50 [3]: 6.86
Compound: CC1(C)c2cc(N3CCN(C4COC4)CC3)ccc2C(=O)c2c1[nH]c1cc(C#N)ccc21

microsomal CLint at 1 µM [11]: 4.1 µL/min/mg
microsomal CLint at 1 µM [12]: 17.4 µL/min/mg
pIC50 [1]: < 5.30
pIC50 [2]: < 5.30
pIC50 [28]: 7.18
pIC50 [3]: < 5.30
pIC50 (KARPAS-299 [27]): 6.93
Compound: CC(C)c1cc2c(cc1N1CCN(C3COC3)CC1)C(C)(C)c1[nH]c3cc(C#N)ccc3c1C2=O

microsomal CLint at 1 µM [11]: 7 µL/min/mg
microsomal CLint at 1 µM [12]: 22.6 µL/min/mg
pIC50 [1]: < 5.30
pIC50 [2]: 7.30
pIC50 [28]: 7.97
pIC50 [3]: 7.22
pIC50 (KARPAS-299 [27]): 7.83
Compound: Cc1cc2c(cc1N1CCN(C3COC3)CC1)C(C)(C)c1[nH]c3cc(C#N)ccc3c1C2=O

microsomal CLint at 1 µM [11]: 4.7 µL/min/mg
microsomal CLint at 1 µM [12]: 19.4 µL/min/mg
pIC50 [1]: < 5.30
pIC50 [2]: < 5.30
pIC50 [28]: 7.82
pIC50 [3]: < 5.30
pIC50 (KARPAS-299 [27]): 7.60
Compound: CCCc1cc2c(cc1N1CCN(C3COC3)CC1)C(C)(C)c1[nH]c3cc(C#N)ccc3c1C2=O
